Inhibition and IC50 data for ten compounds are collected here from ChEMBL document CHEMBL3580660, “Synthesis and Biological Evaluation of Novel Olean-28,13β-lactams as Potential Antiprostate Cancer Agents” (J Med Chem, 2015).

Activity calls are given as the source filed them. No cut-off for these calls is given here.

In assay [1] the test system is DU-145. Briefly: Antiproliferative activity against human DU145 cells at 2 uM after 72 hrs by CCK8 assay. Format: functional. In outline:
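DU-145 screening at single concentration 2 μM for 72 h, proliferation by CCK-8 (cells 5 × 10^3/well in 10% FCS DMEM). Percent inhibition vs untreated, background-corrected; mean ± SD from three independent experiments.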

The nature of assay [2]: Antiproliferative activity against human Bel7404 cells after 72 hrs by CCK8 assay. In kind it is functional, cell-based. To be noted: BEL-7404, 72 h. In outline: (§1)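 CCK-8 assay: DU-145, H460, Bxpc-3, BEL-7404 and nontumor WPMY-1 cells seeded at 5 × 10^3 cells/well in 10% FCS DMEM overnight, then exposed in triplicate to 0.041−10 μM for 72 h. CCK-8 added for final 30 min, absorbance 450 nm; inhibition relative to medium-only controls after background subtraction; IC50 as concentration giving 50% inhibition.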

Assay [3] relates to DU-145. Briefly: Antiproliferative activity against human DU145 cells after 72 hrs by CCK8 assay. In kind it is functional, cell-based. To be noted: DU-145, 72 h. In outline: as §1
Assay [4] in a line: Antiproliferative activity against human H460 cells after 72 hrs by CCK8 assay. To be noted: NCI-H460, 72 h. Format: functional, cell-based. In outline:
as §1

Assay [5] can be described thus: Antiproliferative activity against human BxPC3 cells after 72 hrs by CCK8 assay. In kind it is functional, cell-based. The following applies: BXPC-3, 72 h. Put shortly:
as §1

Assay [6] in a line: Antiproliferative activity against human WPMY-1 cells after 72 hrs by CCK8 assay. The following applies: WPMY-1, 72 h. In kind it is functional, cell-based. Put shortly: as §1

On to `CCN1C(=O)[C@]23CCC(C)(C)C[C@H]2[C@]12C(=O)C=C1[C@@]4(C)C=C(C#N)C(=O)C(C)(C)[C@@H]4CC[C@@]1(C)[C@]2(C)CC3`, for which, in the assay with DU-145 [1], the inhibition result is “Active”.
In the case of `CN1C(=O)[C@]23CCC(C)(C)C[C@H]2[C@]12C(=O)C=C1[C@@]4(C)C=C(C#N)C(=O)C(C)(C)[C@@H]4CC[C@@]1(C)[C@]2(C)CC3`, the inhibition result with DU-145 [1] is “Active”.
For `CC1(C)CC[C@]2(C(=O)n3ccnc3)CC[C@]3(C)[C@H](C(=O)C=C4[C@@]5(C)C=C(C#N)C(=O)C(C)(C)[C@@H]5CC[C@]43C)[C@@H]2C1`, the IC50 in assay [2] stood at 990 nM; with DU-145 [3], 690 nM; in assay [4] it was 420 nM; in assay [5], 1500 nM; in assay [6] it was 2.09 µM.
Turning to `CC1(C)CC[C@]23CC[C@@]4(C)[C@]5(C)CC[C@H]6C(C)(C)C(=O)C(C#N)=C[C@]6(C)C5=CC(=O)[C@@]4([C@@H]2C1)N(C(C)(C)C)C3=O`, the IC50 in assay [2] is 1140 nM; in the assay with DU-145 [3], 960 nM; in assay [4], 430 nM; in assay [5], 660 nM; in assay [6], 9.6 µM. In addition, in the assay on DU-145 [1], the inhibition result is “Active”.
In the case of `CC1(C)CC[C@]23CC[C@@]4(C)[C@]5(C)CC[C@H]6C(C)(C)C(=O)C(C#N)=C[C@]6(C)C5=CC(=O)[C@@]4([C@@H]2C1)N(CCc1ccccc1)C3=O`, the inhibition result with DU-145 [1] was “Active”.
The same measure, in the same setting: the entry for `CCCCN1C(=O)[C@]23CCC(C)(C)C[C@H]2[C@]12C(=O)C=C1[C@@]4(C)C=C(C#N)C(=O)C(C)(C)[C@@H]4CC[C@@]1(C)[C@]2(C)CC3` is “Active”.
Take `CC1(C)CC[C@]2(C(=O)NC3CCCCC3)CC[C@]3(C)[C@H](C(=O)C=C4[C@@]5(C)C=C(C#N)C(=O)C(C)(C)[C@@H]5CC[C@]43C)[C@@H]2C1`: in the assay with DU-145 [1] (DU-145, 72 h), the inhibition at 2 µM was determined as 53%.
Regarding `CC1(C)CC[C@]23CC[C@@]4(C)[C@]5(C)CC[C@H]6C(C)(C)C(=O)C(C#N)=C[C@]6(C)C5=CC(=O)[C@@]4([C@@H]2C1)N(CCO)C3=O`, the inhibition result in the assay with DU-145 [1] is “Active”.
Same read-out and setting: the entry for `CCCN1C(=O)[C@]23CCC(C)(C)C[C@H]2[C@]12C(=O)C=C1[C@@]4(C)C=C(C#N)C(=O)C(C)(C)[C@@H]4CC[C@@]1(C)[C@]2(C)CC3` is “Active”; for `CCCCCCN1C(=O)[C@]23CCC(C)(C)C[C@H]2[C@]12C(=O)C=C1[C@@]4(C)C=C(C#N)C(=O)C(C)(C)[C@@H]4CC[C@@]1(C)[C@]2(C)CC3` it is “Active”.
